{"source": "ChEMBL document CHEMBL3632468", "about": "“Discovery and optimisation studies of antimalarial phenotypic hits” (Eur J Med Chem, 2015)", "key": {"Plasmodium berghei [1]": {"tested_on": "Plasmodium berghei", "assay": "Antimalarial activity against Plasmodium berghei ANKA expressing GFP infected in NMRI mouse assessed as inhibition of parasitemia at 50 mg/kg, ip qd administered as single dose on day 0 to 4 of exposure measured on day 5 post exposure by FACS method relative to control", "format": "functional", "outline": "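P. berghei ANKA GFP infection in mice; dosed intraperitoneally at 50 mg/kg/day × 4, with chloroquine 10 mg/kg ip as reference and untreated controls. Read-out was % reduction in parasitaemia relative to controls, with survival in days also recorded.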"}, "Plasmodium berghei [2]": {"tested_on": "Plasmodium berghei", "assay": "Antimalarial activity against Plasmodium berghei ANKA expressing GFP infected in NMRI mouse assessed as increase in mouse survival at 50 mg/kg, ip qd administered as single dose on day 0 to 4 of exposure measured on day 5 post exposure by FACS method (reference value: 7 days)", "format": "functional", "outline": "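P. berghei ANKA GFP infection in mice, dosed intraperitoneally at 50 mg/kg/day × 4. An untreated control group and a chloroquine 10 mg/kg ip reference group were included. Read-outs were % reduction in parasitaemia and mean survival in days.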"}, "[3]": {"assay": "Solubility in phosphate buffer at pH 6.5 by nephelometry", "format": "physicochemical"}, "Liver microsome [4]": {"tested_on": "Liver microsome", "assay": "Intrinsic clearance in human liver microsomes assessed as compound metabolized at 1 uM pre-incubated at 37 degC before addition of NADPH-generating system by LC/MS method", "format": "ADME"}, "Liver": {"tested_on": "Liver", "assay": "Intrinsic clearance in mouse liver microsomes assessed as compound metabolized at 1 uM pre-incubated at 37 degC before addition of NADPH-generating system by LC/MS method", "format": "ADME"}, "Liver microsome [5]": {"tested_on": "Liver microsome", "assay": "Drug metabolism in human liver microsomes at 1 uM by LC/MS method", "format": "ADME"}, "[6]": {"assay": "Drug metabolism in mouse liver microsomes at 1 uM by LC/MS method", "format": "ADME"}}}
{"smiles": "Cc1cc(/C=C2\\S/C(=N\\c3ccccc3)N(C3CCCCC3)C2=O)c(C)n1-c1ccc(F)cc1", "values": [{"measurement": "inhibition in vivo at 50 mg/kg", "setting": "Plasmodium berghei [1]", "value": 12, "unit": "%"}, {"measurement": "Survival", "setting": "Plasmodium berghei [2]", "value": 6, "unit": "days"}, {"measurement": "solubility kinetic", "setting": "[3]", "value": 0.8, "unit": "µg/mL"}, {"measurement": "CLH", "setting": "Liver microsome [4]", "value": 360, "unit": "µL/min/mg"}, {"measurement": "CLH", "setting": "Liver", "value": 55, "unit": "µL/min/mg"}, {"measurement": "Drug metabolism", "setting": "Liver microsome [5]", "value": "metabolite_notdetected"}, {"measurement": "Drug metabolism", "setting": "[6]", "value": "metabolite_notdetected"}]}
